# Where a chain is given by its changes, count along the chain named. Marks after values point to notes of the source that are not given here. Starred links: 1 amine or outer side, 2 acyl side, 3 side chain; linkers in the order of their positions; H or OH if unused. Non-standard residues stand in square brackets, D forms with d. Residues, ends and D or L forms follow the SMILES beside them. *: point of attachment. X2 = CN(C)c1ccc2c(-c3ccc(C(=O)*)cc3C(=O)[O-])c3ccc(=[N+](C)C)cc-3oc2c1; Isoquinoline5sulfonyl = O=S(=O)(c1cccc2cnccc12)*; X1 = O=C(CCCCCNCCN[*:1])[*:2]
# Key:
# PKGIα [1] = molecular target: T1, PKGIα (Bos taurus, UniProt P00516); experiment: FI displacement assay; assay type: binding, bovine
# T1 sequence (P00516 1-671): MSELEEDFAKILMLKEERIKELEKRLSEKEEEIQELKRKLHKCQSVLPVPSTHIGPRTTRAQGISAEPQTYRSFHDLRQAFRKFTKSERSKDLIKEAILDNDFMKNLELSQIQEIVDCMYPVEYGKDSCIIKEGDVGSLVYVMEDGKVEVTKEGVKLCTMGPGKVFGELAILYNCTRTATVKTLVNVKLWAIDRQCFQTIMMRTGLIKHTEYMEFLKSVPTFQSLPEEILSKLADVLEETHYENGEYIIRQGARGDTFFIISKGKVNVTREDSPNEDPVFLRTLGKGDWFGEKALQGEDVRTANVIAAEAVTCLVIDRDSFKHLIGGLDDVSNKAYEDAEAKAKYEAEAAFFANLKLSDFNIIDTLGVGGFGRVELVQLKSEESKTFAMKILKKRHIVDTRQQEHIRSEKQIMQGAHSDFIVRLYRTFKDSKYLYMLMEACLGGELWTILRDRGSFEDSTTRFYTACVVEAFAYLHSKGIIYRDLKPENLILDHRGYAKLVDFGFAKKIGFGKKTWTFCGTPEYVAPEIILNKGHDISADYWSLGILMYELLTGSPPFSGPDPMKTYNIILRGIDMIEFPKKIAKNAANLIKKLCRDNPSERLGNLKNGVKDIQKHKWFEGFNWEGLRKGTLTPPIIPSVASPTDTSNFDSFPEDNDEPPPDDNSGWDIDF
# PKGIα [2] = molecular target: T2, PKGIα (Homo sapiens, UniProt Q13976); experiment: FA displacement assay; assay type: binding; settings: for log IC50, PKGIα, FA (displacement): displacement of ARC-1059 (2 nM) from PKGIα (4 nM), cGMP 1 μM, logarithm of IC50
# T2 sequence (Q13976 1-671): T1 sequence (P00516 1-671) with K265T, N275S
# PKGIα [3] = settings: reported in the literature; cited from earlier work
# PKGIα [4] = molecular target: T1, PKGIα; experiment: Radioactive inhibition assay; assay type: biochemical, bovine
# PKGIα [5] = molecular target: T2, PKGIα; experiment: FA direct binding assay; settings: addition of cGMP in the absence of Mg2+
# [6] = system: vascular smooth muscle cells in intact cerebral arteries; experiment: Fluorescence imaging of vascular smooth muscle cells in intact arteries; assay type: cell-based, rat
# Summary of the method: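 Isolated intact rat cerebral arteries incubated at room temperature in Hepes buffer with the TAMRA-labelled test compound (100 nM, 1 μM or 10 μM) for 20, 40 or 60 min, then washed 3 times. Imaged by confocal scanning laser microscopy at 20× and 40×, with TAMRA excited at 568 nm (krypton–argon laser). Fluorescein-labelled reference peptide (2 μM) with TOTO-3 nuclear stain (488/647 nm excitation) used as reference.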
# PKAc = PKAc (Homo sapiens, UniProt P17612); settings: 100 μM ATP and 30 μM TAMRA-Kemptide substrate; logarithm of IC50; cited from earlier work
compound,measurement,setting,value
CSCC[C@H](NC(=O)[C@H](C)NC(=O)[C@H](CC(C)C)NC(=O)[C@H](C)NC(=O)[C@H](CCCCN)NC(=O)[C@H](CCCCN)NC(=O)[C@H](CCCNC(=N)N)NC(=O)[C@H](CCCCN)NC(=O)[C@H](C)NC(=O)[C@H](CCC(N)=O)NC(=O)[C@@H](N)[C@@H](C)O)C(=O)N[C@@H](C)C(N)=O [WW21],IC50,PKGIα [1],251000 nM
"O=S(=O)(NCCNCC=Cc1ccc(Br)cc1)c1cccc2cnccc12 [H89, N-[2-(p-bromocinnamylamino)ethyl]-5-isoquinoline-sulfonamide]",IC50,PKGIα [2],3020 nM
same,IC50,PKGIα [1],1100 nM
same,Ki,PKGIα [3],480 nM
COC(=O)[C@@]1(OC)C[C@H]2O[C@]1(C)n1c3ccccc3c3c4c(c5c6ccccc6n2c5c31)C(=O)N(C)C4 [KT-5823],displacement of ARC-1059 from its complex with PKGIα,PKGIα [2]; assay format not stated,failed to displace ARC-1059
Nc1ncnc2c1ncn2[C@@H]1O[C@H](COP(=O)(O)OP(=O)(O)OP(=O)(O)O)[C@@H](O)[C@H]1O [ATP],"log IC50, PKGIα, FA (displacement)",PKGIα [2],−2.02 (0.33)
same,Km,PKGIα [4]; PKGIα-catalysed phosphorylation,20 µM
Nc1ncnc2c1ncn2[C@@H]1O[C@H](COP(=O)(O)OP(=O)([O-])OP(=O)([O-])O)[C@@H](O)[C@H]1O.[Mg+2] [MgATP],"log IC50, PKGIα, FA (displacement)",PKGIα [2],−2.35 (0.08)
"CN(C)c1ccc2c(-c3ccc(C(=O)NCCCC[C@@H](NC(=O)[C@@H](CCCNC(=N)N)NC(=O)[C@@H](CCCNC(=N)N)NC(=O)[C@@H](CCCNC(=N)N)NC(=O)[C@@H](CCCNC(=N)N)NC(=O)[C@@H](CCCNC(=N)N)NC(=O)[C@@H](CCCNC(=N)N)NC(=O)CCCCCNCCNS(=O)(=O)c4cccc5cnccc45)C(N)=O)cc3C(=O)[O-])c3ccc(=[N+](C)C)cc-3oc2c1 [ARC-1059, H9-Hex-(D-Arg)6-[D-Lys(TAMRA)]-NH2] (Isoquinoline5sulfonyl-[X1][dR][dR][dR][dR][dR][dR][dK](X2)-NH2)",increase of affinity towards PKGIα by addition of cGMP,PKGIα [5],8 fold
same,"internalization in smooth muscle tissue, concentration dependence","[6]; 100 nM, 1 μM or 10 μM",not well observable at concentrations lower than 1 μM
same,incubation time after which internalization into tissue cells was observable,"[6]; 10 μM, nucleus not yet stained",20 min
same,internalization into vascular smooth muscle cells,"[6]; intact pial arteries from rat brain, incubation 20, 40 or 60 min at room temperature",internalized into vascular smooth muscle cells
NCCNS(=O)(=O)c1cccc2cnccc12 [H9],"log IC50, PKGIα, Inhibition","PKGIα [4]; 100 μM ATP and 11 μM TQAKRKKSLAMA substrate, presence of cGMP, logarithm of IC50",−6.85 (0.02)
same,IC50,"PKGIα [4]; read-out: inhibition IC50, 100 μM ATP, 11 μM substrate peptide, presence of cGMP",141 nM
same,"log IC50, PKAc, Inhibition",PKAc,−5.43 ^b [36]
same,Ki,PKGIα [3],870 nM
